Source: PubChem
Most compounds without a hit are left out; they make up all but 5.1% or so of the library.
RORA act = activators of human nuclear receptor RORA; P35398; CHO-K1 Gal4-RORA LBD luciferase reporter, luminescence; percent increase over mock-subtracted basal signal; activation, % at 10 µM; hit rate 1.5% among 65,000; AID 560;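 active = activation above the mean of all tested compounds plus 3 SD, cut at about 49% in these data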;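 also: 0% = DMSO-treated RORA cells and 100% = added signal equal to DMSO minus mock-transfected cells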
Target sequence (P35398 whole entry, looked up, the tested form may be a part): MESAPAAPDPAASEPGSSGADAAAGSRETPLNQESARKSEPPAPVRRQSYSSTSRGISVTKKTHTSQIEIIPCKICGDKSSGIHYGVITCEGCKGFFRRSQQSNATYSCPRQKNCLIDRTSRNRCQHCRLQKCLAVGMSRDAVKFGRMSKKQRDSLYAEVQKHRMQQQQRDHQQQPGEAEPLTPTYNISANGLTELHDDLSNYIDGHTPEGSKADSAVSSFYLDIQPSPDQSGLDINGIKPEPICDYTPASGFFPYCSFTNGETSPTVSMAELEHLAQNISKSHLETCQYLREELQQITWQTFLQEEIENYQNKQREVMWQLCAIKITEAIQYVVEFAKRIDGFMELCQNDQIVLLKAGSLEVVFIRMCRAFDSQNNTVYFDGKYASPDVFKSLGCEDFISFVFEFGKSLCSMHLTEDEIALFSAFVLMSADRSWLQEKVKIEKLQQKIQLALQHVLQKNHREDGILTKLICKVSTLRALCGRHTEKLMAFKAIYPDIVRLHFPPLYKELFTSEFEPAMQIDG
ERa SRC1 inh = blocks coactivator binding to human estrogen receptor alpha | TR-FRET ER-alpha LBD / SRC-1 peptide, estradiol-bound | inhibition, % at 25.6 µM | hit rate 1.7% among 86,000; in the data active = inhibition above about 50%;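 also: 0% = receptor plus peptide control and 100% = peptide only without receptor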
SF1 activator = SF-1 (human) activation; AID 522; Q13285; hit rate 1.9% among 65,000; activation, % at 10 µM; CHO-K1 Gal4-SF-1 LBD luciferase reporter; % increase over DMSO SF-1-specific signal;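 active = activation above the mean activation of all tested compounds plus 3 SD, cut at about 50% in these data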
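System: CHO-K1 cells with Gal4–hSF-1 LBD chimera plus Gal4-driven luciferase; quantity: 4,000 CHO-K1 cells per well; compound: one dose, 10 µM compound, 1% DMSO; times: 20 h compound treatment, 37 °C; measured by: SteadyLite luciferase luminescence; read-out: percent activation versus DMSO; benchmarks: DMSO and mock-transfected background; replicates: one test per compound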
BAP1 inh = inhibitors of human BAP1 deubiquitinase; hit rate 0.48% among 72,000; AID 436; calls only at 20 µM; recombinant BAP1, Ub-AMC hydrolysis fluorescence kinetic; hits give low values;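 active = activity remaining at or below 50% of control, provided the compound also passes the data quality filters; inactive = the rest, including low values that fail the filters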;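 also: 100% = DMSO wells rate and 0% = substrate alone blank rate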
ERa coact pot = enhances coactivator binding to human estrogen receptor alpha | TR-FRET ERalpha-LBD/SRC-Cy5 coactivator binding, 2 h; 100 = basal binding, no effect | P03372 | coactivator binding (% of control), % at 25.6 µM | AID 639 | hit rate 1.3% among 86,000; in the data active = activity above about 200%;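 also: binding measured in presence of low estradiol as agonist stimulus; 0% = peptide alone without receptor and 100% = receptor with peptide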
ERb coact inh = ER-beta (human) coactivator binding inhibition; Q92731; TR-FRET ER-beta LBD / SRC1-Cy5 peptide binding; receptor agonist-loaded with 1 µM estradiol; inhibition, % at 25.6 µM; hit rate 1.3% among 86,000;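 active = compounds whose percent inhibition of the receptor-coactivator binding signal exceeds about 50% in the single-dose screen, limit read from the data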;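 also: 0% = receptor plus peptide wells without compound and 100% = peptide-only wells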
BAP1 inh confirm = BAP1 (human) enzyme inhibition, confirmed; % of control activity, % at 20 µM; hit rate 8% among 310; purified BAP1, Ub-ethyl ester hydrolysis, HPLC; hits give low values; shares compounds with BAP1 inh;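 active = percent of control activity at or below 60%; inconclusive = HPLC trace unusable from injection failure or solvent front hiding peaks; inactive = the rest, plus ubiquitin peak ratio over a set limit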
* marks the source's active call; other numbers are inactive results; i = inactive; ? = inconclusive; · = no result shown; + = active, no number; [ ] = another dose, or the depositor's remark.

SMILES	RORA act	ERa SRC1 inh	SF1 activator	BAP1 inh	ERa coact pot	ERb coact inh	BAP1 inh confirm
O=S(=O)(Nc1ccc2c(c1)oc1ccccc12)c1ccc2oc3ccccc3c2c1	·	·	·	i	·	·	·
Cc1ccc([N+](=O)[O-])c(NC(=O)c2ccc([N+](=O)[O-])cc2)c1	·	·	·	i	·	·	·
Cn1c(-c2c(N)n(C3CCCC3)c3nc4ccccc4nc23)nc2ccccc21	-6	2	-12	+	119	7	160
CC(C)Cn1c2c(c(O)c(C(=O)Nc3nccs3)c1=O)CCCC2	11	-4	10	+	91	-8	115
COC(=O)C1Cc2c([nH]c3ccccc23)CN1 (configuration not stated)	-4	-5	15	i	104	-7	·
CCCCCSc1nc2c(cnn2-c2ccccc2)c(=O)[nH]1	-7	45	-2	+	283*[fluorescence artefact?]	44	91
CCOC(=O)c1c(NC(=O)CSc2nnc(CNc3ccc(F)cc3)o2)sc(C(C)=O)c1C	10	7	5	+	111	0	68
CCCCc1ccc(Nc2nc(CCC)cc(=O)[nH]2)cc1	-20	-1	-8	+	104	-4	88
CCC(=O)c1ccc(OCC(O)CN2CCN(S(=O)(=O)N3CCCCC3)CC2)cc1 (configuration not stated)	-7	-7	6	+	116	-11	83
O=C(NCC1CCCO1)c1c(O)c2ccccc2[nH]c1=O (configuration not stated)	22	8	44	+	103	-1	106
CCCC1C2CN(C(C)C)CC=C2C(C#N)=C(N)C1(C#N)C#N (configuration not stated)	-5	-11	-4	+	164	-4	94
CSC1=C(C#N)C2(CCCC2)C(C#N)=C(N)N1	12	-4	-3	+	120	-7	77
COc1cccc(Cn2c(C3CC3)nc3ccc(NC(=O)c4ccco4)cc3c2=O)c1	12	4	20	+	97	6	103
Cc1cc(C(=O)NCc2cc(C(=O)O)oc2C)c(C)o1	-10	-5	-10	+	106	5	111
CCCn1c(=N)n(CC(O)c2ccccc2)c2ccccc21 (configuration not stated)	·	·	·	i	·	·	·
COc1ccc(CCNC(=O)C(C(C)C)N2C(=O)c3ccccc3C2=O)cc1OC (configuration not stated)	·	·	·	i	·	·	·
CCOC(=O)c1ccc(OCC(=O)c2ccc(O)cc2O)cc1	-8	7	-3	+	97	4	97
CCc1nc(N)c(C#N)c(-c2ccncc2)c1C	-23	-1	-12	i	108	1	·
CCOC(=O)c1c(C)oc2c1cc(O)c1ccccc12	-17	11	10	+	113	5	79
CCOC(=O)Cc1csc(-n2sc3ccccc3c2=O)n1	9	·	-3	+	·	·	42*
Cc1cccc(N2C(=O)C(Cl)=C(NC3CCCCC3)C2=O)c1C	·	·	·	i	·	·	·
Cc1ccc(NC(=O)c2cnc3scc(C)n3c2=O)c(C)c1	-2	50*[fluorescence artefact?]	17	+	220*	39	i
Cc1ccc(C(=O)Nc2sc(C)c(C)c2C#N)cc1	·	·	·	i	·	·	·
CN(C)CCn1c(=O)n(Cc2ccco2)c(=O)c2c3c(sc21)CCCCC3	·	2	·	·	105	-8	·
CC(=O)N1CCN(c2ccccc2NC(=O)COc2cc(C)ccc2C(C)C)CC1	-7	-7	1	+	87	16	?
SMILES	RORA act	ERa SRC1 inh	SF1 activator	BAP1 inh	ERa coact pot	ERb coact inh	BAP1 inh confirm
COc1ccc(C2C(C(C)=O)=C(C)N=c3s/c(=C\c4ccco4)c(=O)n32)c(OC)c1 (configuration not stated)	-19	11	-11	+	53	36	76
Cc1cc(NS(=O)(=O)c2ccc(NC(=O)c3cnc4scc(C)n4c3=O)cc2)nc(C)n1	8	-4	4	+	115	-5	92
CCOC(=O)CSc1nc(N)c(C#N)c(-c2ccc(OCC)cc2)c1C#N	-21	34	15	i	187	37	·
CC(C)c1[nH]nc2c1C(c1cccc(OC(=O)N3CCOCC3)c1)C(C#N)=C(N)O2 (configuration not stated)	4	·	2	i	·	·	·
COC(=O)C1=C(C)NC(=O)NC1c1cc(Cl)ccc1OC (configuration not stated)	18	10	8	+	95	16	103
COc1ccc(OC)c(S(=O)(=O)N2CCCc3ccccc32)c1	26	-3	13	i	106	1	·
O=C(NCc1ccco1)c1nc2nc(-c3cccs3)cc(C(F)(F)F)n2n1	-5	26	-10	·	67	22	·
OCC(CO)(CO)N=Cc1cc(Br)ccc1O	-17	-1	-2	i	81	5	·
CCc1nnc(NC(=O)C2CC(=O)N(c3ccc(C)cc3)C2)s1 (configuration not stated)	1	2	-7	i	92	2	·
CCOc1ccccc1Oc1coc2cc(O)ccc2c1=O	18	12	17	+	104	1	132
CCCNS(=O)(=O)c1ccc(NC(=O)Cc2cccs2)cc1	·	-6	·	·	111	-1	·
CCOC(=O)c1nn(-c2ccccc2)c(C#N)c1NC(=O)c1nn(CC)cc1Br	-11	7	1	i	138	10	·
O=C(CSc1nnc(-c2ccc(O)cc2)o1)N1CCOCC1	45	12	29	i	106	-2	·
NS(=O)(=O)c1ccc(CNC(=O)NC23CC4CC(CC(C4)C2)C3)cc1	-20	-20	-5	+	124	-14	128
CC(Oc1ccccc1)C(=O)Nc1ccc(S(=O)(=O)N2CCOCC2)cc1 (configuration not stated)	26	-6	2	i	113	1	·
CCCn1c2c(c(O)c(C(=O)Nc3ncccc3C)c1=O)CCCC2	1	11	-21	+	114	10	97
Cc1ccc(C)c(S(=O)(=O)N2CCC(c3nc4c(nnn4Cc4ccc(F)cc4)c(=O)[nH]3)CC2)c1	8	-2	9	+	113	-3	135
COC(=O)c1ccccc1NC(=O)c1sc(=S)n(C)c1N	-4	70*[fluorescence artefact?]	-8	+	19	38	51*
COc1ccc2nc(NC(=O)CCc3nc(-c4ccccc4F)no3)sc2c1	10	34	8	+	204*	48	40*
COc1ccccc1N1CCN(C(=O)CSc2nc(-c3ccco3)cc(C(F)(F)F)n2)CC1	-11	5	1	+	60	11	109
COc1ccc(-n2nc3cc(C)c(NC(=O)c4cccc([N+](=O)[O-])c4C)cc3n2)cc1	·	·	·	i	·	·	·
